Laboratory results from ChEMBL document CHEMBL2429814 (J Med Chem, 2013).
pEC50: −log10 of the molar value.

Key:
[1] = molecular target: T1, Metabotropic glutamate receptor 5 (Rattus norvegicus, UniProt P31424); assay: Agonist activity at rat mGluR5 stably expressed in HEK293 cells assessed as increase in intracellular calcium level by Fluo-4AM dye-based fluorescence assay relative to glutamate; format: cell-based; details: read-out: Efficacy
Procedure, shortened: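 HEK293 cells stably expressing rat mGlu5 (low receptor density), 15,000 cells/well, grown overnight, then loaded with Fluo-4AM for 50 min at 37°C in HBSS/20 mM HEPES/2.5 mM probenecid, pH 7.4. Triple-add protocol: compound, then glutamate EC20 140 s later, then EC80 60 s later. Fluorescence read over time. At least three independent runs in duplicate or triplicate; response given as % of glutamate maximum.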

[2] = molecular target: T1, Metabotropic glutamate receptor 5; assay: Positive allosteric modulation of rat mGluR5 stably expressed in HEK293 cells assessed as increase in intracellular calcium level by Fluo-4AM dye-based fluorescence assay; format: functional, cell-based; details: read-out: EC50
Procedure, shortened: (§1)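 HEK293 cells stably expressing rat mGlu5 (low receptor density line), 15,000 cells/well, grown overnight at 37°C/5% CO2. Loaded with Fluo-4AM for 50 min at 37°C in HBSS with 20 mM HEPES, 2.5 mM probenecid, pH 7.4. Triple add: compound, then EC20 glutamate 140 s later, then EC80 glutamate 60 s later. Calcium fluorescence read over time. Values are means of ≥3 independent experiments run in duplicate or triplicate.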

[3] = molecular target: Metabotropic glutamate receptor 5 (Rattus norvegicus) (UniProt P31424); assay: Positive allosteric modulation of rat mGluR5 stably expressed in HEK293 cells assessed as increase in intracellular calcium level by Fluo-4AM dye-based fluorescence assay relative to glutamate; format: functional, cell-based
Chain of Metabotropic glutamate receptor 5 (Rattus norvegicus) (P31424 21-1203 limits assumed): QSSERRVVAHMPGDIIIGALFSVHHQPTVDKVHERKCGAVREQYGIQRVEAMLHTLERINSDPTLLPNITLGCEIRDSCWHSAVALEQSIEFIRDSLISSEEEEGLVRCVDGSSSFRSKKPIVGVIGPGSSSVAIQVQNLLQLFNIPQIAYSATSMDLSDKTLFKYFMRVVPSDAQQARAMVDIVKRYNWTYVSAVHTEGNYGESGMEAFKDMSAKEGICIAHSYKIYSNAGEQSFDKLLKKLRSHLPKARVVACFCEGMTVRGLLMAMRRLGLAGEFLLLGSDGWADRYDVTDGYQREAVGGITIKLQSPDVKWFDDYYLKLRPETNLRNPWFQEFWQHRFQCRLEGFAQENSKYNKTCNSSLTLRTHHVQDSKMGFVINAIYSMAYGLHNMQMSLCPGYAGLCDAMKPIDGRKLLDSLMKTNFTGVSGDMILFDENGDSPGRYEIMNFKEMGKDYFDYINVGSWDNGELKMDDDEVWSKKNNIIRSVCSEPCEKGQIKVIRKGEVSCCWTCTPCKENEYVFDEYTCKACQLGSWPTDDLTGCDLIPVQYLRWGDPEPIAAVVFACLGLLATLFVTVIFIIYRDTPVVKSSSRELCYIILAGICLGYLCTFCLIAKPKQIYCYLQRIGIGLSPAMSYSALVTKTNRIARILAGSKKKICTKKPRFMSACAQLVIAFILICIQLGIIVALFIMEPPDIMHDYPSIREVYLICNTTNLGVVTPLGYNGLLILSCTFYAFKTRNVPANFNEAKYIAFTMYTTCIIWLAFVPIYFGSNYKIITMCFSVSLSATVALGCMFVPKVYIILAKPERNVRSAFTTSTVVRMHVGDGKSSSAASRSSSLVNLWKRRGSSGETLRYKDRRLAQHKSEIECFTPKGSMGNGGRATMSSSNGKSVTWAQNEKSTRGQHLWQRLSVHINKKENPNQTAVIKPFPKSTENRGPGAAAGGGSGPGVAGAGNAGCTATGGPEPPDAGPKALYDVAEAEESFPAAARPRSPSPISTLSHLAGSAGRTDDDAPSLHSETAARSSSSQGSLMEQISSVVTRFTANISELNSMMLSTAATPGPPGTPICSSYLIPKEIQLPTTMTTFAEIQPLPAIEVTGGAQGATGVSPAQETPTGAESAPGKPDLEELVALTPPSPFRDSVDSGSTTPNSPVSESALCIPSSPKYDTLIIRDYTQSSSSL

[4] = molecular target: T1, Metabotropic glutamate receptor 5; assay: Agonist activity at rat mGluR5 stably expressed in HEK293 cells assessed as increase in intracellular calcium level by Fluo-4AM dye-based fluorescence assay; format: cell-based; details: for pEC50: read-out: EC50; procedure, shortened: as §1
[5] = molecular target: Metabotropic glutamate receptor 5 (Rattus norvegicus) (UniProt P31424); assay: Potentiation of rat mGluR5 receptor stably expressed in HEK293 cells assessed as fold shift in glutamate concentration response curve at 10 uM relative to control; format: cell-based
Procedure, shortened: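 HEK293 cells stably expressing rat mGlu5 were loaded with Fluo-4AM. Compound at 10 µM, or vehicle, was added, and a glutamate concentration-response curve followed 140 s later. The fold leftward shift of the glutamate curve was read from calcium fluorescence. Values are means of three independent experiments in triplicate.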

T1 sequence (P31424 whole entry): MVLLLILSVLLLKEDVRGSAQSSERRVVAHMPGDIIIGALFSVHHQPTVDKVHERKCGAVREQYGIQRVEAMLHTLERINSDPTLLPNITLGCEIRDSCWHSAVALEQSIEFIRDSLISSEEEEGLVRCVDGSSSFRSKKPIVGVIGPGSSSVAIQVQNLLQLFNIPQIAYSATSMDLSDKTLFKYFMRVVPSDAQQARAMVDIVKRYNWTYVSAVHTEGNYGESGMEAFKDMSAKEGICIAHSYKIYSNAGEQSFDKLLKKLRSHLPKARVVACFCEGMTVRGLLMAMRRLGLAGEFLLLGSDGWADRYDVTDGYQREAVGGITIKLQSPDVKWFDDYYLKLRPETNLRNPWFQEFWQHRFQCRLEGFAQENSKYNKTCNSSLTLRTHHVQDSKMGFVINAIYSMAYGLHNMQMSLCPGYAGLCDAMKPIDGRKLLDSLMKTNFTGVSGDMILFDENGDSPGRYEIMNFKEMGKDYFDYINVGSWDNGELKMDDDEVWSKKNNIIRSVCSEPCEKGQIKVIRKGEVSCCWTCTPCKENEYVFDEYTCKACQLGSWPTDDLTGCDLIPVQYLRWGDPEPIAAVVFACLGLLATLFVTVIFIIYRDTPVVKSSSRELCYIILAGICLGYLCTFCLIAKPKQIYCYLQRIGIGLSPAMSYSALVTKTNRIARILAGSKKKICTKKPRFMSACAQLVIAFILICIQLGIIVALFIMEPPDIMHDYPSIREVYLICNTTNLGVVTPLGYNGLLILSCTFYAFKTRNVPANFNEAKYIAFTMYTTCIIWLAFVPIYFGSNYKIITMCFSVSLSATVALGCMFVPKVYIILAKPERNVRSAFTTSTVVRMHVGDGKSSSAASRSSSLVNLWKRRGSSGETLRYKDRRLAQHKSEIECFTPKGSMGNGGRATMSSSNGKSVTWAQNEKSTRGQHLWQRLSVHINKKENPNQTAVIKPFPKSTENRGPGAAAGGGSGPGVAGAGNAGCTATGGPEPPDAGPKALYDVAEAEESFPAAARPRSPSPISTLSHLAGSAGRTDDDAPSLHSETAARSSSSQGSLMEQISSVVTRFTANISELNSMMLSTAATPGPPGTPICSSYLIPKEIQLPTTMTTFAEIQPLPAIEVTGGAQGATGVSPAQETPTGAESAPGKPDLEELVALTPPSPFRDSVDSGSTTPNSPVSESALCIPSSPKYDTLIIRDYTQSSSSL

SMILES: C[C@@H](NC(=O)c1ccc(C#Cc2cccc(F)c2)nn1)C(C)(C)O
- Emax [1]: 16.5%
- pEC50 [2]: 7.66
- Efficacy [3]: 70.2%
- pEC50 [4]: 5.67

SMILES: C[C@@H](NC(=O)c1ccc(C#Cc2ccncc2)cn1)C(C)(C)O
- Emax [1]: 22.4%
- pEC50 [2]: 7.37
- Efficacy [3]: 66.6%
- pEC50 [4]: 5.33

SMILES: C[C@@H](NC(=O)c1cnc(C#Cc2cccc(F)c2)nc1)C(C)(C)O
- fold change (FC) [5]: 4
- pEC50 [2]: 6.91
- Efficacy [3]: 68.7%

SMILES: Cc1cc(C(=O)N[C@H](C)C(C)(C)O)ncc1C#Cc1cccc(F)c1
- pEC50 [2]: 6.62
- Efficacy [3]: 66.6%

SMILES: O=C(NCC(F)(F)F)c1ccc(C#Cc2cccc(F)c2)cn1
- Emax [1]: 5.8%
- pEC50 [2]: 6.65
- Efficacy [3]: 67%
- pEC50 [4]: 4.97

SMILES: C[C@@H](NC(=O)c1ccc(C#Cc2cccc(F)c2)cn1)C(F)(F)F
- fold change (FC) [5]: 1.5
- pEC50 [2]: 7.68
- Efficacy [3]: 52.1%

SMILES: CC1(NC(=O)c2ccc(C#Cc3ccncc3)cn2)COC1
- pEC50 [2]: 6.16
- Efficacy [3]: 36%

SMILES: C[C@H](NC(=O)c1ccc(C#Cc2cccc(F)c2)cn1)C(F)(F)F
- Emax [1]: 21.4%
- pEC50 [2]: 7.66
- Efficacy [3]: 60.8%
- pEC50 [4]: 5.86

SMILES: CC1(CCNC(=O)c2ccc(C#Cc3cccc(F)c3)cn2)COC1
- Emax [1]: 16.3%
- pEC50 [2]: 7.33
- Efficacy [3]: 65.7%
- pEC50 [4]: 5.55

SMILES: C[C@@H](NC(=O)c1ccc(C#Cc2cccc(F)c2)cc1)C(C)(C)O
- Emax [1]: 43.6%
- pEC50 [2]: 8.12
- Efficacy [3]: 53.9%
- pEC50 [4]: 5.98

SMILES: C[C@@H](NC(=O)c1ccc(C#Cc2ccc(F)cn2)cn1)C(C)(C)O
- Emax [1]: 13.5%
- pEC50 [2]: 7.55
- Efficacy [3]: 64.6%
- pEC50 [4]: 5.77

SMILES: CC(C)(C)NC(=O)c1ccc(C#Cc2cccc(F)c2)cn1
- pEC50 [2]: 8.59

SMILES: C[C@@H](NC(=O)c1ccc(C#CC2CCCC2)cn1)C(C)(C)O
- Emax [1]: 14.8%
- pEC50 [2]: 7.03
- Efficacy [3]: 63.7%
- pEC50 [4]: 5.01

SMILES: C[C@@H](NC(=O)c1ccc(C#Cc2cccnc2)cn1)C(C)(C)O
- Emax [1]: 25.9%
- pEC50 [2]: 6.46
- Efficacy [3]: 71.5%
- pEC50 [4]: 5.03

SMILES: CC(C)[C@H](C)NC(=O)c1ccc(C#Cc2cccc(F)c2)cn1
- Emax [1]: 13.1%
- pEC50 [2]: 7.69
- Efficacy [3]: 66.7%
- pEC50 [4]: 5.65

SMILES: C[C@@H](NC(=O)c1ccc(C#Cc2cccc(F)c2)nc1)C(C)(C)O
- Emax [1]: 26.6%
- pEC50 [2]: 7.10
- Efficacy [3]: 64.9%
- pEC50 [4]: 5.17

SMILES: C[C@@H](NC(=O)c1ccc(C#Cc2ccccc2F)cn1)C(C)(C)O
- Emax [1]: 29.6%
- pEC50 [2]: 8.10
- Efficacy [3]: 60%
- pEC50 [4]: 5.94

SMILES: C[C@@H](NC(=O)c1cnc(C#Cc2cccc(F)c2)cn1)C(C)(C)O
- Emax [1]: 17.2%
- pEC50 [2]: 7.90
- Efficacy [3]: 64.4%
- pEC50 [4]: 5.52

SMILES: C[C@@H](NC(=O)c1ccc(C#Cc2cccc(F)n2)cn1)C(C)(C)O
- Emax [1]: 8.3%
- pEC50 [2]: 7.87
- Efficacy [3]: 63%
- pEC50 [4]: 5.89

SMILES: C[C@@H](NC(=O)c1ccc(C#Cc2ccc(F)cc2F)cn1)C(C)(C)O
- Emax [1]: 38.2%
- pEC50 [2]: 7.58
- Efficacy [3]: 61.2%
- pEC50 [4]: 5.43

SMILES: Cc1ccc(C#Cc2ccc(C(=O)N[C@H](C)C(C)(C)O)nc2)cc1
- pEC50 [2]: 6.97
- Efficacy [3]: 63.1%

SMILES: O=C(NCC1CCC1)c1ccc(C#Cc2cccc(F)c2)cn1
- Emax [1]: 4.7%
- pEC50 [2]: 7.08
- Efficacy [3]: 68.1%
- EC50 ([4]; read-out: pEC50 (converted)): > 10000 nM

SMILES: CCCNC(=O)c1ccc(C#Cc2cccc(F)c2)cn1
- Emax [1]: 8.3%
- pEC50 [2]: 7.46
- Efficacy [3]: 65.9%
- pEC50 [4]: 5.52

SMILES: C[C@@H](NC(=O)c1ccc(C#Cc2ncccc2F)cn1)C(C)(C)O
- Emax [1]: 29.2%
- pEC50 [2]: 7.47
- Efficacy [3]: 60.6%
- pEC50 [4]: 5.43

SMILES: Cc1cccc(C#Cc2ccc(C(=O)N[C@H](C)C(C)(C)O)nc2)c1
- Emax [1]: 20.8%
- pEC50 [2]: 8.19
- Efficacy [3]: 68.6%
- pEC50 [4]: 5.87

SMILES: C[C@@H](NC(=O)c1ccc(C#CC2CC2)cn1)C(C)(C)O
- pEC50 [2]: 5.89
- Efficacy [3]: 63.4%

SMILES: C[C@@H](NC(=O)c1ncc(C#Cc2cccc(F)c2)cn1)C(C)(C)O
- Emax [1]: 19.2%
- pEC50 [2]: 7.32
- Efficacy [3]: 64.1%
- pEC50 [4]: 5.38

SMILES: C[C@@H](NC(=O)c1ccc(C#Cc2cc(F)ccn2)cn1)C(C)(C)O
- Emax [1]: 33%
- pEC50 [2]: 7.44
- Efficacy [3]: 66.2%
- pEC50 [4]: 5.40

SMILES: C[C@H](NC(=O)c1ccc(C#Cc2cccc(F)c2)cn1)C(C)(C)C
- Emax [1]: 20%
- pEC50 [2]: 7.28
- Efficacy [3]: 70.8%
- pEC50 [4]: 5.27

SMILES: C[C@@H](NC(=O)c1ccc(C#Cc2cccc(F)c2)cn1)C(C)(C)C
- Emax [1]: 31.2%
- pEC50 [2]: 7.75
- Efficacy [3]: 66%
- pEC50 [4]: 5.56

SMILES: CC(C)(C)CNC(=O)c1ccc(C#Cc2cccc(F)c2)cn1
- Emax [1]: 9.5%
- pEC50 [2]: 7.78
- Efficacy [3]: 63.9%
- pEC50 [4]: 5.59

SMILES: C[C@@H](NC(=O)c1ccc(C#Cc2ccccc2)cn1)C(C)(C)O
- Emax [1]: 43.2%
- pEC50 [2]: 8.39
- Efficacy [3]: 60.9%
- pEC50 [4]: 6.06

SMILES: C[C@@H](NC(=O)c1ccc(C#Cc2ccc(F)cc2)cn1)C(C)(C)O
- Emax [1]: 38.4%
- pEC50 [2]: 7.91
- Efficacy [3]: 66.2%
- pEC50 [4]: 5.82

SMILES: C[C@@H](NC(=O)c1ccc(C#Cc2cccc(F)c2)cn1)C(C)(C)F
- Emax [1]: 42.8%
- pEC50 [2]: 8.28
- Efficacy [3]: 68.6%
- pEC50 [4]: 5.69

SMILES: CC(C)(CO)NC(=O)c1ccc(C#Cc2cccc(F)c2)cn1
- Emax [1]: 9.3%
- pEC50 [2]: 8.10
- Efficacy [3]: 60.9%
- pEC50 [4]: 6.14

SMILES: CC(C)(O)CNC(=O)c1ccc(C#Cc2cccc(F)c2)cn1
- Emax [1]: 20%
- pEC50 [2]: 7.46
- Efficacy [3]: 61.5%
- pEC50 [4]: 5.40

SMILES: C[C@@H](NC(=O)c1nc(C#Cc2cccc(F)c2)cs1)C(C)(C)O
- Emax [1]: 26.1%
- pEC50 [2]: 7.47
- Efficacy [3]: 62.1%
- pEC50 [4]: 5.32

SMILES: Cc1nc(C#Cc2cccc(F)c2)ccc1C(=O)N[C@H](C)C(C)(C)O
- Emax [1]: 9.2%
- pEC50 [2]: 7.77
- Efficacy [3]: 64.9%
- pEC50 [4]: 5.96

SMILES: CC(C)[C@@H](C)NC(=O)c1ccc(C#Cc2cccc(F)c2)cn1
- Emax [1]: 22.5%
- pEC50 [2]: 8.35
- Efficacy [3]: 69.3%
- pEC50 [4]: 5.83

SMILES: C[C@@H](NC(=O)c1ccc(C#Cc2ccccn2)cn1)C(C)(C)C
- Emax [1]: 24.2%
- pEC50 [2]: 7.20
- Efficacy [3]: 63%
- pEC50 [4]: 5.21

SMILES: C[C@@H](NC(=O)c1ccc(C#Cc2cc(F)cc(F)c2)cn1)C(C)(C)O
- Emax [1]: 37.9%
- pEC50 [2]: 7.24
- Efficacy [3]: 61.6%
- pEC50 [4]: 5.44

SMILES: Cc1ccccc1C#Cc1ccc(C(=O)N[C@H](C)C(C)(C)O)nc1
- Emax [1]: 24.1%
- pEC50 [2]: 6.66
- Efficacy [3]: 59.9%
- pEC50 [4]: 4.91
